Only some compounds are listed: those with a hit (about 2% of all), similar ones and a draw of the others.
Hck Nef HTS – human Hck-Nef kinase inhibition; P08631; Recombinant Hck-YEEI plus Nef, Z-Lyte FRET kinase assay; inhibition, % at 20 µM; 220,000 compounds, 0.68% hits;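 active means Hck-Nef kinase inhibition above about 50%, limit read from the data; inactive means inhibition below that limit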
14-3-3 Bad PPI – disrupts binding of bovine 14-3-3 zeta to phospho-Bad peptide. TR-FRET 14-3-3zeta/Dy647-pBad peptide displacement, 1 h. inhibition, % at 21.7 µM. 220,000 compounds, 0.71% hits. AID 781;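 active means inhibition above about 70%, limit read from the data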
Target sequence (P63103 whole entry, looked up): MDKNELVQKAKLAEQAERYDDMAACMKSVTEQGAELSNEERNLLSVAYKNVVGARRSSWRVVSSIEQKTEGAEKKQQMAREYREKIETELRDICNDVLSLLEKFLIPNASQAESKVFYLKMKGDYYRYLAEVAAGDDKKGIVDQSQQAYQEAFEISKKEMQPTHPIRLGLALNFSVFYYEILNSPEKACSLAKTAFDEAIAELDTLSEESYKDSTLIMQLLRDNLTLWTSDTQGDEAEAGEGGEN
Diaphorase act – activates diaphorase or chemically reduces, flagging diaphorase assay artifacts. Diaphorase/resazurin coupled assay, resorufin fluorescence, 16 min; hits give high values; 1 = vehicle wells, 0 = NADH-free wells. activation factor at 20 µM. 190,000 compounds, 0.005% hits;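 active means diaphorase activity raised at least twofold by the compound at 20 µM; inactive means activation factor below 2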
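Measured by – red resorufin fluorescence at 544/590 nm excitation/emission · Test system – Clostridium kluyveri diaphorase, purified enzyme · Incubation – reaction time 16 min, room temperature · Buffer or medium – 50 mM HEPES pH 7.4 with 4.542 mM MgCl2, 0.005% Tween 20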
p47phox inh – blocks human p47phox regulatory protein of NADPH oxidases; P14598; p47phox/p22phox peptide binding, fluorescence polarization, 2 h; inhibition, % at 24.7 µM; 220,000 compounds, 0.53% hits; AID 1274
Target sequence (P14598 whole entry, looked up): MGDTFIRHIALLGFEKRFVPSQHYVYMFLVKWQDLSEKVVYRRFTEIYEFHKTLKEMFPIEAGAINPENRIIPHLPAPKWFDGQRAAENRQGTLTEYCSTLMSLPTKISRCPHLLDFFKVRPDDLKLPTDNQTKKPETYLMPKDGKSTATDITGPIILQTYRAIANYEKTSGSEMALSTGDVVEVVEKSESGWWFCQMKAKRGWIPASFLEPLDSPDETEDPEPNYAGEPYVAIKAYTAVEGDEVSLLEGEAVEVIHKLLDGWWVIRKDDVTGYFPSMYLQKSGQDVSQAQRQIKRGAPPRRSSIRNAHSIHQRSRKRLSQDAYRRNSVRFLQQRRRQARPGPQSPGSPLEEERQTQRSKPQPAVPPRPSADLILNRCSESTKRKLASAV
eIF4E-4G inh – blocks eIF4E binding to eIF4G. TR-FRET eIF4E-eIF4GI(517-606) binding, 2 h. inhibition, % at 21.7 µM. 220,000 compounds, 0.37% hits. P63073+Q04637. AID 782
Numbers stand for hits; [ ] = another dose, or the depositor's remark.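 How the source made its calls, unless noted: active means inhibition above about 30% (limit read from the data); inactive means the rest.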

How did CCN1CCCC1Cn1cnc2c([nH]c3ccc(OC)cc32)c1=O (configuration not stated) do in these assays?
Hck Nef HTS: inactive; 14-3-3 Bad PPI: inactive; p47phox inh: inactive; eIF4E-4G inh: inactive

How did CCCCCCn1cc(C(=O)OCC)c(=O)c2cc(F)c(F)cc21 do in these assays?
Hck Nef HTS: inactive; 14-3-3 Bad PPI: inactive; p47phox inh: inactive; eIF4E-4G inh: inactive

How did CCN1C(c2ccccc2)=C(c2ccccc2)S/C1=C\C=C1/SC(=S)N(C)C1=O do in these assays?
Hck Nef HTS: inactive

Results for OCC1(Cc2ccccc2)CCN(C2CCN(c3ccc(F)c(F)c3)CC2)CC1 ?
Hck Nef HTS: inactive; 14-3-3 Bad PPI: inactive; p47phox inh: inactive; eIF4E-4G inh: inactive

How did CCN(CC)S(=O)(=O)N1CCN(S(=O)(=O)N2CCOCC2)CC1 do in these assays?
Hck Nef HTS: inactive; 14-3-3 Bad PPI: inactive; Diaphorase act: inactive; p47phox inh: inactive; eIF4E-4G inh: inactive

What do the screens show for `Cc1cc(C)cc(N2CC(O)=C(c3nc4ccccc4c(=O)[nH]3)C2=N)c1`?
Hck Nef HTS: inactive; 14-3-3 Bad PPI: 77; Diaphorase act: inactive; p47phox inh: inactive; eIF4E-4G inh: inactive

Results for O=C(Oc1ccc(=O)n(-c2ccccc2)n1)c1cccc(Cl)c1 ?
Hck Nef HTS: inactive; 14-3-3 Bad PPI: inactive; Diaphorase act: inactive; p47phox inh: inactive; eIF4E-4G inh: 33

What do the screens show for `O=C1/C(=C/c2ccc([N+](=O)[O-])cc2)C=C(c2ccccc2)N1c1ccc(O)cc1`?
Hck Nef HTS: inactive; 14-3-3 Bad PPI: inactive; Diaphorase act: inactive; p47phox inh: 56; eIF4E-4G inh: inactive

What do the screens show for `CCOc1ccc(NC(=O)c2ccc(F)c(S(=O)(=O)N3CCN(c4ccccn4)CC3)c2)cc1`?
Hck Nef HTS: inactive; 14-3-3 Bad PPI: 75; Diaphorase act: inactive; p47phox inh: inactive; eIF4E-4G inh: inactive

What do the screens show for `N#C/C(=C\c1sc(N2CCOCC2)nc1-c1ccccc1)C(=O)Nc1cccc2ccccc12`?
Hck Nef HTS: inactive; 14-3-3 Bad PPI: inactive; Diaphorase act: inactive; p47phox inh: inactive; eIF4E-4G inh: 45

Results for COC(=O)Cn1ncn2cccc2c1=O ?
Hck Nef HTS: inactive; 14-3-3 Bad PPI: inactive; Diaphorase act: inactive; p47phox inh: inactive; eIF4E-4G inh: inactive

How did CC1(C)Cc2ccccc2/C(=C/C(=O)N2CCCCCC2)N1 do in these assays?
Hck Nef HTS: inactive; 14-3-3 Bad PPI: 74; Diaphorase act: inactive; p47phox inh: inactive; eIF4E-4G inh: inactive

Results for CCOC(=O)c1sc(N)c(C(N)=O)c1C ?
Hck Nef HTS: inactive; 14-3-3 Bad PPI: inactive; Diaphorase act: inactive; p47phox inh: 30.1; eIF4E-4G inh: inactive

How did CCCCn1c(O)c(N=NC(=O)c2ccco2)c2ccccc21 do in these assays?
Hck Nef HTS: inactive; 14-3-3 Bad PPI: inactive; Diaphorase act: inactive; p47phox inh: inactive; eIF4E-4G inh: inactive

What do the screens show for `CCCn1c(=N)c(C#N)cc2c(=O)n3ccccc3nc21`?
Hck Nef HTS: 60.4; 14-3-3 Bad PPI: inactive; Diaphorase act: inactive; p47phox inh: inactive; eIF4E-4G inh: inactive

How did COc1ccc(-n2c(SCC3CNC(=O)O3)nnc2-c2ccc(Cl)cc2)cc1 (configuration not stated) do in these assays?
Hck Nef HTS: inactive; 14-3-3 Bad PPI: inactive; Diaphorase act: inactive; p47phox inh: inactive; eIF4E-4G inh: inactive

How did Cc1cc(-c2csc(N)n2)c(C)n1C do in these assays?
Hck Nef HTS: inactive; 14-3-3 Bad PPI: inactive; Diaphorase act: inactive; p47phox inh: inactive; eIF4E-4G inh: inactive

How did O=c1[nH]cc(O)c(=O)[nH]1 do in these assays?
Hck Nef HTS: inactive; 14-3-3 Bad PPI: inactive; p47phox inh: inactive; eIF4E-4G inh: inactive

How did COc1ccc(CN2CCC(CO)(Cc3ccccc3C(F)(F)F)CC2)c(F)c1 do in these assays?
Hck Nef HTS: inactive; 14-3-3 Bad PPI: inactive; Diaphorase act: inactive; p47phox inh: inactive; eIF4E-4G inh: inactive

How did COc1ccc(C2C(C#N)=C(N)Oc3cc4c(cc32)OCO4)cc1 (configuration not stated) do in these assays?
Hck Nef HTS: inactive; 14-3-3 Bad PPI: inactive; Diaphorase act: inactive; p47phox inh: 64; eIF4E-4G inh: inactive

How did CC1(C)CC(=O)C(C2(O)C(=O)N(Cc3ccccc3)c3ccccc32)CO1 (configuration not stated) do in these assays?
Hck Nef HTS: inactive; 14-3-3 Bad PPI: inactive; Diaphorase act: inactive; p47phox inh: inactive; eIF4E-4G inh: inactive

What do the screens show for `CCCC(=O)Oc1ccc2c(C)cc(=O)oc2c1`?
Hck Nef HTS: 77; 14-3-3 Bad PPI: inactive; Diaphorase act: inactive; p47phox inh: inactive; eIF4E-4G inh: inactive

Results for O=C(CSc1nc2nc(-c3cccs3)cc(C(F)(F)F)c2c(=O)[nH]1)Nc1ccc(F)c(F)c1 ?
Hck Nef HTS: 53.8; 14-3-3 Bad PPI: inactive; Diaphorase act: inactive; p47phox inh: inactive; eIF4E-4G inh: inactive

What do the screens show for `COc1cc2c(cc1OC)C(c1ccccc1O)N(C1CC(=O)N(c3ccccc3)C1=O)CC2` (configuration not stated)?
Hck Nef HTS: inactive; 14-3-3 Bad PPI: 74; Diaphorase act: inactive; p47phox inh: inactive; eIF4E-4G inh: inactive

How did O=C1NC(=Nc2ccc(Cl)cc2)/C(=C/c2ccco2)S1 do in these assays?
Hck Nef HTS: inactive; 14-3-3 Bad PPI: 81[fluorescence artefact?]; Diaphorase act: inactive; p47phox inh: inactive; eIF4E-4G inh: inactive

Results for Clc1ccccc1Cc1noc(CN2CCN(c3cnccn3)CC2)n1 ?
Hck Nef HTS: inactive; 14-3-3 Bad PPI: inactive; Diaphorase act: inactive; p47phox inh: 32; eIF4E-4G inh: inactive

How did CCOC(=O)c1c(N)sc(C(N)=O)c1C do in these assays?
Hck Nef HTS: inactive; 14-3-3 Bad PPI: inactive; Diaphorase act: inactive; p47phox inh: inactive; eIF4E-4G inh: inactive

What do the screens show for `CN(C)c1nc(N)c([N+](=O)[O-])c(NCC2CCCO2)n1` (configuration not stated)?
Hck Nef HTS: inactive; 14-3-3 Bad PPI: inactive; p47phox inh: inactive; eIF4E-4G inh: inactive

What do the screens show for `C(=N\Nc1nc2ccccc2s1)/c1cccs1`?
Hck Nef HTS: inactive; 14-3-3 Bad PPI: inactive; Diaphorase act: inactive; p47phox inh: inactive; eIF4E-4G inh: inactive

What do the screens show for `Cc1ccc(N=C2NC(=O)/C(=C\c3ccco3)S2)cc1`?
Hck Nef HTS: inactive; 14-3-3 Bad PPI: inactive; Diaphorase act: inactive; p47phox inh: inactive; eIF4E-4G inh: inactive

How did CCOc1cc(/C=N/Nc2cccc(C(=O)O)c2)ccc1OCC(=O)N1CCCCC1 do in these assays?
Hck Nef HTS: inactive; 14-3-3 Bad PPI: inactive; Diaphorase act: inactive; p47phox inh: inactive; eIF4E-4G inh: inactive

Results for CCOC(=O)Cn1c(=O)oc2cc(S(=O)(=O)NCCc3ccc(OCC)c(OCC)c3)ccc21 ?
Hck Nef HTS: inactive; 14-3-3 Bad PPI: inactive; Diaphorase act: inactive; p47phox inh: 103; eIF4E-4G inh: inactive

What do the screens show for `O=c1[nH]cc(COCC(F)CCl)c(=O)[nH]1` (configuration not stated)?
Hck Nef HTS: inactive; 14-3-3 Bad PPI: inactive; p47phox inh: inactive; eIF4E-4G inh: 97

What do the screens show for `CCN(CC)CCCNC(=O)CC1Sc2ccccc2NC1=O` (configuration not stated)?
Hck Nef HTS: inactive; 14-3-3 Bad PPI: inactive; Diaphorase act: inactive; p47phox inh: inactive; eIF4E-4G inh: 32

Results for O=C(O)COc1ccc(S(=O)(=O)c2ccc(OCC(=O)O)cc2)cc1 ?
Hck Nef HTS: inactive; 14-3-3 Bad PPI: inactive; Diaphorase act: inactive; p47phox inh: 34.9; eIF4E-4G inh: inactive

Screening results from PubChem BioAssay.
